Reference: PubChem BioAssay
Results filed as inconclusive are left out.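 The calls were made as follows, unless noted: active = viability increase at or above a cutoff of the median across tested compounds plus 3 SD (cut at about 8.5% in these data, passing the limit was not always enough); inconclusive = some gains above the cutoff, reason not given; inactive = the rest.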

Key:
[1] = S. cerevisiae growth inhibition in permissive medium (OD615), pilot counter-assay for S. cerevisiae lifespan shortening project, permissive growth control (AID 705;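 active = growth inhibition above 25% in both replicates, a cutoff set 3 SD above the mean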); conditions: OD615, 24 h, at 10 µM, hits give high values
In short: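 System – S. cerevisiae with engineered DeaD lifespan system · Buffer or medium – SC raffinose/galactose permissive medium · Schedule – cells pre-grown 4 h, then 24 h compound exposure, 30 °C humidified · Technique – culture turbidity as optical density at 615 nm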

[2] = S. cerevisiae growth inhibition in restrictive medium, OD615, pilot screen, restrictive growth control, yeast lifespan reduction project (AID 706;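 active = growth inhibition above a set limit, 3 SD over mean compound inhibition, in both replicates, cut at about 43% in these data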;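 also: modified DeaD lifespan yeast strain shifted to restrictive glucose medium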); conditions: OD615, 48 h, at 10 µM, hits give high values
In short: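 Material: engineered S. cerevisiae DeaD strain / Medium: glucose-based CSMM-D restrictive medium / Compound: single dose of 10 µM compound final, 0.25% DMSO / Timing: 4 h pre-incubation, 48 h exposure at 30 °C / Technique: OD615 absorbance reading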

[3] = doxorubicin toxicity protection in MRP-1 cells – H69AR cells, CellTiter-Glo, duplicate, MRP-1 activator project, pilot screen (AID 807); conditions: H69AR viability with doxorubicin, CellTiter-Glo luminescence; at 10 µM; hits give high values;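 also: compound pretreatment 18-22 h then 72 h combined with doxorubicin; 0% = doxorubicin alone and 100% = vehicle without doxorubicin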
[4] = viability of HCT116 without oncogenic beta-catenin – human colon tumor cells, pilot screen (AID 823;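 active = cell viability at or below a set limit in both duplicate runs, the limit being the all-compound median minus 4 SD, cut at about 23% in these data, passing the limit was not always enough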;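 also: 0% = wells killed by 20 µM Hyamine and 100% = untreated DMSO cell wells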); conditions: HCT116 beta-catenin knockout viability, CellTiter-Glo, 60 h; at 10 µM; hits give low values
[5] = viability of PTEN-null HCT116 cells – cell-based, HCT116 clonal line, CellTiter-Glo, pilot screen (AID 824;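 active = viability at or below 27.92% in each of two runs, the all-compound median minus 4 SD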;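 also: 0% = 20 µM Hyamine control and 100% = vehicle cell control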); conditions: HCT116 PTEN-deleted viability, 60 h, at 10 µM, hits give low values
[6] = RAM pathway blockade in budding yeast – dse1pr::URA3 reporter, 5-FOA selection, pilot screen (AID 869;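 active = inhibition over a set limit, the all-compound mean plus 3 SD, in both replicate runs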;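 also: 0% = DMSO wells with no growth and 100% = 10 µM 1-NA-PP1 with full growth; RAM network block rescues cells from 5-FOA so hits raise OD615 growth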); conditions: S. cerevisiae dse1pr::URA3 5-FOA growth, OD615, 2 d; at 10 µM; hits give high values; strain carries analog-sensitive mutant Cbk1 kinase
[7] = RAM signaling pathway blockade in yeast – S. cerevisiae, Pdr1DBD-CYC8 efflux-inhibited sensitized strain, primary screen (AID 1298;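 active = RAM network inhibition above 8.4% in each of two replicates, 3 SD over the compound average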;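 also: 0% = DMSO untreated cells without growth and 100% = 10 µM 1-NA-PP1 full growth; higher means more yeast growth rescued from 5-FOA killing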); conditions: S. cerevisiae cbk1-as DSE1-URA3 strain, 5-FOA growth OD615, 2 d; at 50 µM; hits give high values

CC1(C)C(c2ccccc2)=[N+]([O-])CN1O
inactive: growth inhibition [1] 1.85% | growth inhibition [2] 9.78% | viability increase [3] -2.5% | viability [4] 107% | viability [5] 96.3% | inhibition [6] -0.14% | RAM network inhibition [7] -0.11%

CCN(CC)CCNC(=O)Cn1cnc2sc(C)c(S(=O)(=O)N3CCOCC3)c2c1=O
inactive: growth inhibition [1] 6.37% | growth inhibition [2] 4.68% | viability increase [3] -1.11% | viability [4] 99% | viability [5] 99.3% | inhibition [6] 0.39% | RAM network inhibition [7] 6.22%

CC(C)N1C(=O)CCC1C(=O)N1CCC(Cc2ccccc2)CC1 (stereo not drawn)
inactive: growth inhibition [1] -8.06% | growth inhibition [2] 0.645% | viability increase [3] 1.19% | viability [4] 102% | viability [5] 95.3% | inhibition [6] 1.92% | RAM network inhibition [7] 2.34%

CN1CCN(Cc2c(O)ccc3occ(C(=O)c4ccccc4)c23)CC1
inactive: growth inhibition [1] -13% | growth inhibition [2] -16.2% | viability increase [3] -4% | viability [4] 73% | viability [5] 79% | inhibition [6] 1.56% | RAM network inhibition [7] 7.8%

Cc1ccc(N2CCN(C(=O)c3ccccc3F)CC2)c(C)c1
inactive: growth inhibition [1] -12.4% | growth inhibition [2] -14.5% | viability increase [3] 2.73% | viability [4] 93.3% | viability [5] 91% | inhibition [6] -0.61% | RAM network inhibition [7] 4.91%

CC(=O)NC(C)c1nc2ccccc2n1Cc1ccccc1F (stereo not drawn)
inactive: growth inhibition [1] -5.38% | growth inhibition [2] -3.36% | viability increase [3] 0.25% | viability [4] 102% | viability [5] 93.8% | inhibition [6] 3.67% | RAM network inhibition [7] 5.71%

CCOC(=O)c1ccc(Nc2cc(C)nc(-c3ccccc3O)n2)cc1
inactive: growth inhibition [1] -6.03% | growth inhibition [2] -3.53% | viability increase [3] 1.42% | viability [4] 78.5% | viability [5] 75.8% | inhibition [6] -0.345% | RAM network inhibition [7] 1.54%

Cc1cc(Nc2cc(C)on2)n2ncnc2n1
inactive: growth inhibition [1] 2.33% | growth inhibition [2] -10% | viability increase [3] -1.14% | viability [4] 106% | viability [5] 99.8% | inhibition [6] 0.195% | RAM network inhibition [7] 2.24%

CCOc1ccc(-c2cc(CCCC(=O)NCc3cccnc3)no2)cc1
inactive: growth inhibition [1] 0.205% | growth inhibition [2] 12.9% | viability increase [3] -3.69% | viability [4] 82.2% | viability [5] 92.9% | inhibition [6] 0.54% | RAM network inhibition [7] 2.74%

COc1ccccc1N1CCN(C(=O)c2cc3cc(Br)ccc3oc2=O)CC1
inactive: growth inhibition [1] 2.45% | growth inhibition [2] -11.9% | viability increase [3] -0.94% | viability [4] 110% | viability [5] 94.1% | inhibition [6] 2.47% | RAM network inhibition [7] 1.96%

CCn1c(=NC(=O)CN2C(=O)CCC2=O)sc2c(OC)ccc(OC)c21
inactive: growth inhibition [1] -5.83% | growth inhibition [2] -14.7% | viability increase [3] -2.94% | viability [4] 87.4% | viability [5] 96% | inhibition [6] 2.75% | RAM network inhibition [7] 6.17%

Cc1cc2ccccc2n1CCNC(=O)COc1ccccc1
inactive: growth inhibition [1] -3.44% | growth inhibition [2] 11.8% | viability increase [3] -0.8% | viability [4] 99.2% | viability [5] 94.2% | inhibition [6] 2.31% | RAM network inhibition [7] 8.38%

COc1ccc(C2=NOC(C(=O)Nc3c(C)n(C)n(-c4ccccc4)c3=O)C2)cc1OC (stereo not drawn)
inactive: growth inhibition [1] -9.01% | growth inhibition [2] -7.64% | viability increase [3] 1.69% | viability [4] 102% | viability [5] 106% | inhibition [6] 0.4% | RAM network inhibition [7] 4.75%

CCN(CC)S(=O)(=O)c1ccc(C(=O)OCC(=O)N2CCN(C(=O)c3ccco3)CC2)cc1
inactive: growth inhibition [1] -8.4% | growth inhibition [2] -3.91% | viability increase [3] 0.34% | viability [4] 89.7% | viability [5] 93.6% | inhibition [6] 1.86% | RAM network inhibition [7] 1.24%

Cc1cccn2c(=O)c3cc(C(=O)NCCCN4CCOCC4)n(C)c3nc12
inactive: growth inhibition [1] -4.96% | growth inhibition [2] -3.14% | viability increase [3] 0.44% | viability [4] 93.1% | viability [5] 93.1% | inhibition [6] 1.06% | RAM network inhibition [7] 0.37%

Cc1cccc(N(C)c2cc(C)nc3ncnn23)c1
inactive: growth inhibition [1] 2.75% | growth inhibition [2] 3.99% | viability increase [3] -1.19% | viability [4] 97.3% | viability [5] 99.6% | inhibition [6] 0.99% | RAM network inhibition [7] 4.73%

CCc1ccc(C2CC(c3ccc(F)cc3)Nc3nc(N)nn32)cc1 (stereo not drawn)
inactive: growth inhibition [1] -4.34% | growth inhibition [2] 9.52% | viability increase [3] -0.06% | viability [4] 103% | viability [5] 95.4% | inhibition [6] -0.41% | RAM network inhibition [7] 7.69%

COc1ccc(S(=O)(=O)Cc2ccc(C(=O)NCc3ccco3)o2)cc1
inactive: growth inhibition [1] -3.02% | growth inhibition [2] -11.6% | viability increase [3] -4.28% | viability [4] 104% | viability [5] 97.4% | inhibition [6] 0.88% | RAM network inhibition [7] 0.47%

COc1cccc(/C=C2\N=C(SC)SC2=O)c1OC
inactive: growth inhibition [1] -20.1% | growth inhibition [2] -7.18% | viability increase [3] -3.76% | viability [4] 89.8% | viability [5] 105% | inhibition [6] 3.8% | RAM network inhibition [7] 8.12%

C=CCNC(=O)C1CC(=O)N(c2ccc(C)cc2)C1 (stereo not drawn)
inactive: growth inhibition [1] -10.6% | growth inhibition [2] -4.72% | viability increase [3] -3.08% | viability [4] 93.9% | viability [5] 86.1% | inhibition [6] 0.995% | RAM network inhibition [7] 4.77%

CCOC(=O)CON1C(=O)C(C)(C)N(OCC(=O)OCC)C(=O)C1(C)C
inactive: growth inhibition [1] -0.865% | growth inhibition [2] -9.37% | viability increase [3] -0.75% | viability [4] 104% | viability [5] 101% | inhibition [6] 0.38% | RAM network inhibition [7] 1.33%

CCOc1ccc(Cn2nnc(C(=O)NCc3ccccc3)c2N)cc1
inactive: growth inhibition [1] 2.25% | growth inhibition [2] 3.87% | viability increase [3] 2.17% | viability [4] 93.2% | viability [5] 85.5% | inhibition [6] 0.395% | RAM network inhibition [7] 3.74%

Clc1ccccc1C1CC(c2ccccc2)Nc2ncnn21 (stereo not drawn)
inactive: growth inhibition [1] -10.9% | growth inhibition [2] -11.2% | viability increase [3] -1.24% | viability [4] 83.9% | viability [5] 81.2% | inhibition [6] 2.05% | RAM network inhibition [7] -0.69%

O=C(CSc1nc2ccccc2o1)NCc1ccco1
inactive: growth inhibition [1] -11.6% | growth inhibition [2] -16% | viability increase [3] -3.53% | viability [4] 102% | viability [5] 98% | inhibition [6] 0.97% | RAM network inhibition [7] 5.5%
